A short description of data set [1]: Half life in mouse. Type of data set: ADME, organism-based. As to conditions: in vivo.
Data set [2] relates to Influenza A virus. As to the kind of experiment: Antimicrobial activity against Influenza A virus (A/Puerto Rico/8/34(H1N1)) infected in BALB/c mouse assessed as reduction in viral titer in lung at 1 mg/kg, po bid repeated regimen after 11 hrs post infection. Also noted: dose 1 mg/kg. In kind it is functional, organism-based. Conditions: A/Puerto Rico/8/1934(H1N1), TDE = time-dependent effect. The essentials:
(§1)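 BALB/c mice infected intranasally with A/PR/8/34 at 30 PFU. Oral drug was given twice daily from 11 hpi with intranasal saline at 11 hpi, or a single intranasal dose at 11 hpi with oral saline on the same schedule. Lungs (n = 3) were harvested at 35, 59 and 83 hpi. Titers were measured by MDCK plaque assay, log10 PFU/lungs.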

For data set [3], the system named is Influenza A virus. As to the kind of experiment: Antimicrobial activity against Influenza A virus (A/Puerto Rico/8/34(H1N1)) infected in BALB/c mouse assessed as increase in mouse survival at 11 mg/kg, po for 4 days post infection. Type of data set: functional, organism-based. Conditions: A/Puerto Rico/8/1934(H1N1). The arrangement: dose 11 mg/kg.
The subject of data set [4] is Influenza A virus. As to the kind of experiment: Antimicrobial activity against Influenza A virus (A/Puerto Rico/8/34(H1N1)) infected in BALB/c mouse assessed as increase in mouse survival at 1.1 mg/kg, po bid administered 11 hrs post infection for 5 days […] infection measured on day 20. In kind it is functional, A/Puerto Rico/8/1934(H1N1). The method, boiled down:
(§2)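 Female BALB/c mice (5–6 weeks) infected intranasally with A/PR/8/34 at 100 PFU, n = 10 per group. Each mouse got one intranasal dose at 11 hpi plus oral doses twice daily from 11 hpi to 120 hpi. Drug went by one route and saline by the other, all in saline vehicle. Survival was followed daily to day 20 and analysed by Kaplan-Meier with a log-rank test against the saline group.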

Data set [5] has as its system Influenza A virus. The data set is described as follows: Antimicrobial activity against Influenza A virus (A/Puerto Rico/8/34(H1N1)) infected in BALB/c mouse assessed as increase in mouse survival at 1.1 mg/kg, po for 4 days post infection. In kind it is functional, organism-based. The arrangement: dose 1.1 mg/kg. Conditions: A/Puerto Rico/8/1934(H1N1).
The species named for data set [6] is Rattus norvegicus. As to the kind of experiment: Half life in rat assessed as oseltamivir carboxylate. In kind it is ADME, organism-based. As to conditions: in vivo.
In data set [7] the test system is Influenza B virus. As to the kind of experiment: Antimicrobial activity against Influenza B virus (B/Malaysia/2506/2004) infected po dosed Mustela putorius furo assessed as nasal viral titer treated bid after 4 hrs post infection measured after 1 day. Type of data set: functional, organism-based. The essentials: (§3)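 Ferrets (600–800 g), seronegative by hemagglutination inhibition, anaesthetized with ketamine/xylazine and infected with B/Malaysia/2506/2004, 1,000 PFU/100 μl. From 4 hpi they received either a single intranasal dose (saline, 0.05 or 0.5 μmol/kg) or 25 mg/kg oral twice daily. Nasal wash titers measured by MDCK plaque assay on days 1, 2 and 3, log10 PFU/ml (n = 5). Undetectable samples entered at the lower limit of detection.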

The subject of data set [8] is Influenza A virus. As to the kind of experiment: Antimicrobial activity against oseltamivir-sensitive influenza A virus (A/Yokohama/67/2006 (H1N1)) clone 1 infected in BALB/c mouse assessed as reduction in viral titer in lung at 1.0 mg/kg, po administered QD post 13 hrs infection measured after 61 hrs post infection. Type of data set: functional, organism-based. The arrangement: dose 1 mg/kg.

Data set [9] relates to Influenza A virus. The data set is described as follows: Antimicrobial activity against Influenza A virus (A/Puerto Rico/8/34(H1N1)) infected in BALB/c mouse assessed as increase in mouse survival at 11 mg/kg, po for 1 day post infection. Conditions: A/Puerto Rico/8/1934(H1N1). The arrangement: dose 11 mg/kg. In kind it is functional, organism-based.
In data set [10] the test system is Influenza A virus. As to the kind of experiment: Antimicrobial activity against Influenza A virus (A/Puerto Rico/8/34(H1N1)) infected in BALB/c mouse assessed as increase in mouse survival at 1.1 mg/kg, po bid administered 11 hrs post infection for 5 days […] infection. The arrangement: dose 1.1 mg/kg. Conditions: A/Puerto Rico/8/1934(H1N1). In kind it is functional, organism-based. The essentials: as §2

In data set [11] the test system is Influenza A virus. The data set is described as follows: Antimicrobial activity against oseltamivir-sensitive influenza A virus (A/Yokohama/67/2006 (H1N1)) clone 1 infected in BALB/c mouse assessed as reduction in viral titer in lung at 10 mg/kg, po administered QD post 13 hrs infection measured after 85 hrs post infection. Type of data set: functional, organism-based. The arrangement: dose 10 mg/kg.

The subject of data set [12] is Influenza A virus. As to the kind of experiment: Antimicrobial activity against oseltamivir-sensitive influenza A virus (A/Yokohama/67/2006 (H1N1)) clone 1 infected in BALB/c mouse assessed as reduction in viral titer in lung at 10 mg/kg, po administered QD post 13 hrs infection measured after 61 hrs post infection. In kind it is functional, organism-based. Also noted: dose 10 mg/kg.

The test system of data set [13] is Influenza A virus. As to the kind of experiment: Antimicrobial activity against Influenza A virus (A/Puerto Rico/8/34(H1N1)) infected in BALB/c mouse assessed as increase in mouse survival at 110 mg/kg, po for 1 days before infection. In kind it is functional, organism-based. Also noted: dose 110 mg/kg. Conditions: A/Puerto Rico/8/1934(H1N1). The essentials:
(§4)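 Mice received one oral dose (200 μl in saline) at 1 day or 12 h before intranasal infection with A/PR/8/34 at 100 PFU. Saline controls were dosed intranasally 7 days before infection. n = 8 per group. Survival was monitored to 20 dpi and compared with saline by log-rank test.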

Data set [14] relates to Influenza A virus. As to the kind of experiment: Antimicrobial activity against oseltamivir-sensitive influenza A virus (A/Yokohama/67/2006 (H1N1)) clone 1 infected in BALB/c mouse assessed as reduction in viral titer in lung at 1.0 mg/kg, po administered QD post 13 hrs infection measured after 85 hrs post infection. In kind it is functional, organism-based. Also noted: dose 1 mg/kg.

Data set [15] relates to Influenza A virus. The data set is described as follows: Antimicrobial activity against Influenza A virus (A/Puerto Rico/8/34(H1N1)) infected in BALB/c mouse assessed as increase in mouse survival at 1.1 mg/kg, po for 12 hrs post infection. Type of data set: functional, organism-based. Also noted: dose 1.1 mg/kg. Conditions: A/Puerto Rico/8/1934(H1N1).
For data set [16], the system named is Influenza A virus. The data set is described as follows: Antimicrobial activity against oseltamivir-sensitive influenza A virus (A/Yokohama/67/2006 (H1N1)) clone 1 infected in BALB/c mouse assessed as reduction in viral titer in lung at 10 mg/kg, po administered QD post 13 hrs infection measured after 37 hrs post infection. Type of data set: functional, organism-based. Also noted: dose 10 mg/kg.

Data set [17] relates to Influenza A virus. The data set is described as follows: Antimicrobial activity against Influenza A virus (A/Puerto Rico/8/34(H1N1)) infected in BALB/c mouse assessed as increase in mouse survival at 11 mg/kg, po for 12 hrs post infection. Type of data set: functional, organism-based. The arrangement: dose 11 mg/kg. As to conditions: A/Puerto Rico/8/1934(H1N1).
Data set [18] deals with Influenza A virus. As to the kind of experiment: Antimicrobial activity against Influenza A virus (A/Puerto Rico/8/34(H1N1)) infected in BALB/c mouse assessed as increase in mouse survival at 1.1 mg/kg, po for 7 days post infection. Type of data set: functional, organism-based. As to conditions: A/Puerto Rico/8/1934(H1N1). Also noted: dose 1.1 mg/kg.
In data set [19] the test system is Influenza A virus. The data set is described as follows: Antimicrobial activity against Influenza A virus (A/Puerto Rico/8/34(H1N1)) infected in BALB/c mouse assessed as increase in mouse survival at 110 mg/kg, po for 12 hrs before infection. Also noted: dose 110 mg/kg. Type of data set: functional, organism-based. As to conditions: A/Puerto Rico/8/1934(H1N1). The method, boiled down: as §4

Data set [20] relates to Influenza B virus. As to the kind of experiment: Antimicrobial activity against Influenza B virus (B/Malaysia/2506/2004) infected po dosed Mustela putorius furo assessed as nasal viral titer treated bid after 4 hrs post infection measured after 2 days. In kind it is functional, organism-based. The method, boiled down:
as §3

In data set [21] the test system is Influenza A virus. As to the kind of experiment: Antimicrobial activity against Influenza A virus (A/Puerto Rico/8/34(H1N1)) infected in BALB/c mouse assessed as increase in mouse survival at 11 mg/kg, po for 7 days post infection. The arrangement: dose 11 mg/kg. Type of data set: functional, organism-based. Conditions: A/Puerto Rico/8/1934(H1N1).
In data set [22] the test system is Influenza A virus. The data set is described as follows: Antimicrobial activity against Influenza A virus (A/Puerto Rico/8/34(H1N1)) infected in BALB/c mouse assessed as reduction in viral titer in lung at 10 mg/kg, po bid repeated regimen after 11 hrs post infection. Conditions: A/Puerto Rico/8/1934(H1N1), TDE = time-dependent effect. Type of data set: functional, organism-based. The arrangement: dose 10 mg/kg. The method, boiled down:
as §1

Data set [23] concerns Influenza A virus. As to the kind of experiment: Antimicrobial activity against oseltamivir-sensitive influenza A virus (A/Yokohama/67/2006 (H1N1)) clone 1 infected in BALB/c mouse assessed as reduction in viral titer in lung at 1.0 mg/kg, po administered qd post 13 hrs infection measured after 37 hrs post infection. Also noted: dose 1 mg/kg. In kind it is functional, organism-based.

The subject of data set [24] is Influenza A virus. As to the kind of experiment: Antimicrobial activity against Influenza A virus (A/Puerto Rico/8/34(H1N1)) infected in BALB/c mouse assessed as increase in mouse survival at 1.1 mg/kg, po for 1 day post infection. The arrangement: dose 1.1 mg/kg. In kind it is functional, organism-based. As to conditions: A/Puerto Rico/8/1934(H1N1).
Data set [25] has as its system Influenza B virus. As to the kind of experiment: Antimicrobial activity against Influenza B virus (B/Malaysia/2506/2004) infected po dosed Mustela putorius furo assessed as nasal viral titer treated bid after 4 hrs post infection measured after 3 days. In kind it is functional, organism-based. The essentials:
as §3

The source made the active and inactive calls.

The half-life is the time needed for the level to fall by half in the phase considered. A high value points to slow loss. `CO[C@@H]([C@@H]1OC(C(=O)O)=C[C@H](NC(=N)N)[C@H]1NC(C)=O)[C@H](O)CO` [LANINAMIVIR]: in [1], the half-life is 41.4 h.

As to `CCOC(=O)C1=C[C@@H](OC(CC)CC)[C@H](NC(C)=O)[C@@H](N)C1.O=P(O)(O)O` [OSELTAMIVIR PHOSPHATE], the Activity entry was “tde” in data set [2]; 50% in data set [4]; “Dose-dependent effect” in data set [7]; “Dose-dependent effect” in data set [20]; “tde” in [22]; “Dose-dependent effect” in data set [25]. For the same compound, the outcome in data set [3], in [5], in data set [9], in data set [15], in [17] and in data set [18] was inactive. For the same compound, the result in data set [21] and in [24] was inactive. Moreover, the t1/2 in [6] was determined as 7 h. The result in data set [8], in data set [10], in [11], in data set [12], in data set [13] and in data set [14] was Active. In addition, the outcome in data set [16], in [19] and in data set [23] was Active.

The values are drawn from ChEMBL document CHEMBL1255395, “Laninamivir prodrug CS-8958, a long-acting neuraminidase inhibitor, shows superior anti-influenza virus activity after a single administration” (Antimicrob Agents Chemother, 2010).
